The target in experiment [1] is Kynurenine 3-monooxygenase (Rattus norvegicus) (UniProt O88867). As to the kind of experiment: Percent activity of rat striatal kynurenine 3-hydroxylase (KYN3OH) activity at 1 mM by quantifying 3-hydroxykynurenine production.
The target in experiment [2] is Nitric oxide synthase 1 (Rattus norvegicus) (UniProt P29476). As to the kind of experiment: Percentage inhibition of rat striatal neural nitric oxide synthase (nNOS) activity at 1 mM by quantifying L-[3H]citrulline production. The method in brief:
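Striatal homogenate was made in pH 7.6 Tris buffer with DTT and protease inhibitors, then spun 1000g for 5 min. Supernatant was incubated with 25 mM Tris, 1 mM DTT, 30 μM H4-biopterin, 10 μM FAD, 0.1 mM CaCl2, 10 μM L-arginine plus 50 nM L-[3H]-arginine, 0.75 mM NADPH and compound at 1 mM final in DMSO, 37 °C, 30 min. L-[3H]-citrulline separated on Dowex-50W and counted. NADPH-free blank subtracted. Three experiments in triplicate.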

Chain of Nitric oxide synthase 1 (Rattus norvegicus) (P29476 whole entry): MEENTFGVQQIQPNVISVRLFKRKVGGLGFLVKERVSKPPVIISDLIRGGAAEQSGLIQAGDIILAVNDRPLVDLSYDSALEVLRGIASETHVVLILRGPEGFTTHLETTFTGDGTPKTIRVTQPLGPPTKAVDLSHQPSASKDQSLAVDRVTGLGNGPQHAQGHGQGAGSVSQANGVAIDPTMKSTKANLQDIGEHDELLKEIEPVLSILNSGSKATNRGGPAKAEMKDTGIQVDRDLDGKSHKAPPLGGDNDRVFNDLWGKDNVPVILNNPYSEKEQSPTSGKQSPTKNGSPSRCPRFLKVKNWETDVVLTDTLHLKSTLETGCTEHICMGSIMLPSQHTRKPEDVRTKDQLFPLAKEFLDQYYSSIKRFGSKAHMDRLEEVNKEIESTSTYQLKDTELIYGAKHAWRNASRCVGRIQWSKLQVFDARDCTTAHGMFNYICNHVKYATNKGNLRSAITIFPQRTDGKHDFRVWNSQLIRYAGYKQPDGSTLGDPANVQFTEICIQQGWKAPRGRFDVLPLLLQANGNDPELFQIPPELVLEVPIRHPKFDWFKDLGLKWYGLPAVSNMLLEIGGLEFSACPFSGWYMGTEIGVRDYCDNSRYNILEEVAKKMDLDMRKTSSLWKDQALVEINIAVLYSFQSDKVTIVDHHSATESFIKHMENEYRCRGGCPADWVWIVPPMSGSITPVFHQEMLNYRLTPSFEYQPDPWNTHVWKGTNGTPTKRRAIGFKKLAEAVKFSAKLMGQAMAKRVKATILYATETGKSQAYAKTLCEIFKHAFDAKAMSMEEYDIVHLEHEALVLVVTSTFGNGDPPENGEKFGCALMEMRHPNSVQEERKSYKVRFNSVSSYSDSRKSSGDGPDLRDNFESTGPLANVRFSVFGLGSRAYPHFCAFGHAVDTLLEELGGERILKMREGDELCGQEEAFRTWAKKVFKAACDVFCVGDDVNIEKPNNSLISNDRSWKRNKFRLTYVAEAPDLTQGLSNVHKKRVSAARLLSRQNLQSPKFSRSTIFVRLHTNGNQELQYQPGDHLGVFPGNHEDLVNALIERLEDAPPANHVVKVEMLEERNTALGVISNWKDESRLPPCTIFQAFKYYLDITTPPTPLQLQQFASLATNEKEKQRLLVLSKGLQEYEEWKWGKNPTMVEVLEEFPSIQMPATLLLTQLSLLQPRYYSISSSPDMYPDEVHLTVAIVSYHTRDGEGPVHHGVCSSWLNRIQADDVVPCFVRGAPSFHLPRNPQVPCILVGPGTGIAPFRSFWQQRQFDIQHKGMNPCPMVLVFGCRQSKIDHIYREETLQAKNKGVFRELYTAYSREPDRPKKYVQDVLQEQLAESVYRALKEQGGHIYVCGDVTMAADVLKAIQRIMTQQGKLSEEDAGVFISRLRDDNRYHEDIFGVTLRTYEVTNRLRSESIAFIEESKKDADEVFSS
Chain of Kynurenine 3-monooxygenase (Rattus norvegicus) (O88867 whole entry, looked up): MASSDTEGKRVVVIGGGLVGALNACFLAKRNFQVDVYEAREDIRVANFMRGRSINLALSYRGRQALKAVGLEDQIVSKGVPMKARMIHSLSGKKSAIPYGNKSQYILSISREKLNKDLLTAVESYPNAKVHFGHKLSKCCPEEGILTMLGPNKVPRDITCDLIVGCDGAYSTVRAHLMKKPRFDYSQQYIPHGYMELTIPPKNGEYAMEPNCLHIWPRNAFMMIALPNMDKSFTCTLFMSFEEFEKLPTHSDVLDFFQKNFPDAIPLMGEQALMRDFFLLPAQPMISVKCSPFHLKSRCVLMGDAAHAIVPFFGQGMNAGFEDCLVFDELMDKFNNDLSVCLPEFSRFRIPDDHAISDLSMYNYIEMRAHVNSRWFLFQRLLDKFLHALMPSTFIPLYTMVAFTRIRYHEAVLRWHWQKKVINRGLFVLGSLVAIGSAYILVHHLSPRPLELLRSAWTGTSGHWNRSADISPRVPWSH

The term inhibition denotes the drop in the measured response relative to a control, in per cent. A high value points to a response far below the control. As for `COc1ccc(N)c(C(=O)CCNC(=O)C2CCCCC2)c1`, in experiment [1], the % activity worked out at 99.6%. In experiment [2], the inhibition worked out at 48.2%.
In experiment [2], `CC(=O)NCCC(=O)c1cc(Cl)ccc1N` returned an inhibition of 31.7%.
As to `COc1ccc(N)c(C(=O)CCNC(=O)C2CCCC2)c1`, the % activity in experiment [1] turned out to be 96.3%. This molecule showed an inhibition in experiment [2] of 45%.
As to `COc1ccc(N)c(C(=O)CCNC(C)=O)c1`, the % activity in experiment [1] is 102%. This molecule returned an inhibition in experiment [2] of 65.4%.
The molecule `Nc1ccc(Cl)cc1C(=O)CCNC(=O)c1ccccc1` registered an inhibition in experiment [2] of 21.7%.
With `COc1ccc(N)c(C(=O)CCNC(=O)C2CC2)c1`, the % activity in experiment [1] was found to be 99.9%. This molecule also gave an inhibition in experiment [2] of 40.4%.
In the case of `CCC(=O)NCCC(=O)c1cc(OC)ccc1N`, the % activity in experiment [1] stood at 99.4%. Moreover, the inhibition in experiment [2] was 50.9%.
For the molecule `CCCCC(=O)NCCC(=O)c1cc(OC)ccc1N`, the % activity in experiment [1] was determined as 97.2%. Also, the inhibition in experiment [2] came out at 39.6%.
In the case of `COc1ccc(N)c(C(=O)CCNC(=O)c2ccccc2)c1`, in experiment [1], the % activity stood at 97.2%. The same molecule gave an inhibition in experiment [2] of 46.5%.
As to `COc1ccc(N)c(C(=O)CCNC(=O)C2CCC2)c1`, the % activity in experiment [1] was 92.2%. The molecule further registered an inhibition in experiment [2] of 33.7%.
`CCCC(=O)NCCC(=O)c1cc(OC)ccc1N`: the inhibition in experiment [2] was found to be 42.8%.
As for `Nc1ccc(Cl)cc1C(=O)CCNC(=O)C1CC1`, the inhibition in experiment [2] stood at 23.3%.

The record behind these values is ChEMBL document CHEMBL1140421, “Kynurenamines as neural nitric oxide synthase inhibitors” (J Med Chem, 2005).
